# Assay results reported in ChEMBL document CHEMBL2331233, “Rational design, efficient syntheses and biological evaluation of N,N'-symmetrically bis-substituted butylimidazole analogs as a new class of potent Angiotensin II receptor blockers” (Eur J Med Chem, 2013).
# What was measured:
# [1] = biological target: T1, Type-1 angiotensin II receptor (Homo sapiens, UniProt P30556); assay: Displacement of [125I-Sar1-Ile8]-ANG2 from human Angiotensin 2 type-1 receptor expressed in HEK293 cells after 1 hr by gamma counting analysis; type: cell-based
# T1 sequence (P30556 whole entry): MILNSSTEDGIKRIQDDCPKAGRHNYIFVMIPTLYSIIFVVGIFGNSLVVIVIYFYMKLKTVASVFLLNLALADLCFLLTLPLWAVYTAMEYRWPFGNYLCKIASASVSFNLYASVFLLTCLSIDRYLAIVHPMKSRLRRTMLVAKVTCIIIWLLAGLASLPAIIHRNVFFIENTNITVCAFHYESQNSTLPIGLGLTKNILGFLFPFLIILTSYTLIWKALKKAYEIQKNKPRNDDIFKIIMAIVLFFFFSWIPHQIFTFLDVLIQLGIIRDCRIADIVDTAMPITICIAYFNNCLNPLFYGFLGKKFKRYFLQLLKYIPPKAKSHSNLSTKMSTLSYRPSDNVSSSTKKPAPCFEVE
# Method in brief: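 Membranes from HEK 293 cells stably transfected with human AT1 receptor (Geneticin 700 µg/mL selection) incubated in buffer B (50 mM Tris–HCl, 1 mM EDTA, 10 mM MgCl2, 0.2% BSA, bacitracin, aprotinin, pH 7.4) with 100,000–120,000 cpm radioligand and increasing analog concentrations, 1 h, 24 °C; GF/C filtration. Nonspecific binding with 1000 nM [Sar1-Ile8]ANGII. One-site nonlinear fit gives -log IC50; 2–4 experiments.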
# [2] = Antagonist activity at Angiotensin 2 type-1 receptor in Wistar rat uterus assessed as suppression of ANG2-induced contraction
compound,measurement,setting,value
CCCCc1c[n+](Cc2ccc(-c3ccccc3-c3nn[nH]n3)cc2)c(CO)n1Cc1ccc(-c2ccccc2-c2nn[nH]n2)cc1.[Br-],IC50,[1],4.27 nM
same,pA2,[2],8.58
CCCCc1c(Cl)[n+](Cc2ccc(-c3ccccc3-c3nn[nH]n3)cc2)cn1Cc1ccc(-c2ccccc2-c2nn[nH]n2)cc1,IC50,[1],832 nM
CCCCc1c(Br)[n+](Cc2ccc(-c3ccccc3-c3nn[nH]n3)cc2)cn1Cc1ccc(-c2ccccc2-c2nn[nH]n2)cc1,IC50,[1],708 nM
CCCCc1c(Cl)[n+](Cc2ccc(-c3ccccc3-c3nn[nH]n3)cc2)c(CO)n1Cc1ccc(-c2ccccc2-c2nn[nH]n2)cc1,IC50,[1],6460 nM
CCCCc1c(Br)[n+](Cc2ccc(-c3ccccc3-c3nn[nH]n3)cc2)c(CO)n1Cc1ccc(-c2ccccc2-c2nn[nH]n2)cc1.[Br-],IC50,[1],42.7 nM
same,pA2,[2],7.13
CCCCc1n(Cc2ccc(-c3ccccc3-c3nn[nH]n3)cc2)cc[n+]1Cc1ccc(-c2ccccc2-c2nn[nH]n2)cc1,IC50,[1],1700 nM
CCCCc1n(Cc2ccc(-c3ccccc3-c3nn[nH]n3)cc2)c(CO)c(Cl)[n+]1Cc1ccc(-c2ccccc2-c2nn[nH]n2)cc1,IC50,[1],417 nM
CCCCc1c[n+](Cc2ccc(-c3ccccc3C(=O)O)cc2)cn1Cc1ccc(-c2ccccc2C(=O)O)cc1,IC50,[1],331 nM
CCCCc1c[n+](Cc2ccc(-c3ccccc3C(=O)O)cc2)c(CO)n1Cc1ccc(-c2ccccc2C(=O)O)cc1,IC50,[1],501 nM
CCCCc1c[n+](Cc2ccc(-c3ccccc3-c3nn[nH]n3)cc2)cn1Cc1ccc(-c2ccccc2-c2nn[nH]n2)cc1,IC50,[1],0.347 nM
CCCCc1c[n+](Cc2ccc(-c3ccccc3-c3nn[n-]n3)cc2)cn1Cc1ccc(-c2ccccc2-c2nn[nH]n2)cc1,IC50,[1],0.912 nM
CCCCc1c[n+](Cc2ccc(-c3ccccc3-c3nn[n-]n3)cc2)cn1Cc1ccc(-c2ccccc2-c2nn[n-]n2)cc1.[Br-].[Na+].[Na+],IC50,[1],2.88 nM
same,pA2,[2],8.45
